# Compounds with a hit are over-represented: about 4.1% of the library has one in this group of screens.
# HCV NS3 hel inh – inhibitors of Hepatitis C virus NS3 helicase; inhibition, % at 10.9 µM; NS3 helicase DNA unwinding, Cy5 molecular beacon fluorescence; actives 0.56% (n = 290,000);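 active = inhibition above the mean of all tested compounds plus 3 SD, set per campaign, cut at about 35% in these data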;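 also: 0% = DMSO wells and 100% = thioflavine S control wells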
#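 test system = hepatitis C virus NS3 helicase domain fragment enzyme | reagent = annealed dual-labelled DNA beacon duplex, ATP-started | times = 1 h at 25 °C | detection = Cy5 fluorescence, 0 and 60 min reads | read-out basis = percent inhibition from t60/t0 fluorescence ratio | control set = DMSO and thioflavine S | replication = one well per compound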
# DNA FID counter – fluorescent intercalator displacement, NS3 helicase counter-screen; DNA fluorescent intercalator displacement, fluorescence; inhibition, % at 7.9 µM; actives 0.17% (n = 290,000); AID 1845; in the data active = inhibition above about 37%;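 also: 0% = vehicle and 100% = reference compound; higher means more ethidium bromide displaced from hairpin DNA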
# MEKK3 PB1 HTS – MEKK3-MEK5 PB1 interaction, increase or decrease | actives 1.4% (n = 290,000) | binding response (% of control), % at 10 µM | AID 1529 | bead-based flow cytometry, Alexa488-MEK5 binding to MEKK3; actives lie on both sides; 0 = blocked by unlabeled MEK5, 100 = vehicle;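 active = binding response more than 3 SD above or below the average of its plate-row segment, actives on both sides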;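 also: Alexa488 bead fluorescence after subtracting the streptavidin-only scavenger bead signal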
# Target sequence (Q99759 whole entry, looked up): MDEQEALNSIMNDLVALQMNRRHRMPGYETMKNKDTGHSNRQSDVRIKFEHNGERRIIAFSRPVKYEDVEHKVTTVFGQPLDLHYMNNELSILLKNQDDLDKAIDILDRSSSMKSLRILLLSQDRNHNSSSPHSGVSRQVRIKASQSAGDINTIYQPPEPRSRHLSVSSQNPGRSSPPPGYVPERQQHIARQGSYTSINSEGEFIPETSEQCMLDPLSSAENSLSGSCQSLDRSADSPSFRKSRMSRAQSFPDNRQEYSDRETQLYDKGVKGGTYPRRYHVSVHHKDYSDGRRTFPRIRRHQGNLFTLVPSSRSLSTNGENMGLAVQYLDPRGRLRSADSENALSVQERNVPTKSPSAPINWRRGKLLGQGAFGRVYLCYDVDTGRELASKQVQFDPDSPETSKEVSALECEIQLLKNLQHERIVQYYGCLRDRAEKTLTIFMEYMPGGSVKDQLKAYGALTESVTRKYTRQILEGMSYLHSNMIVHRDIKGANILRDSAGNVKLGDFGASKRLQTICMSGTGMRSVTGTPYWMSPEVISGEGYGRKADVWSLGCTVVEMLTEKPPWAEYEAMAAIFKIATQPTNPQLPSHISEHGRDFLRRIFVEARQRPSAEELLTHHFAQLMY
# T cruzi inh – T. cruzi replication inhibition; T. cruzi beta-gal in NIH3T3, luminescence, 90 h; inhibition, % (test concentration not listed); actives 1.4% (n = 300,000);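 active = mean inhibition across valid replicates above about 55%, limit read from the data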;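 also: signal also drops with host cell toxicity which is not excluded here; 0% = plate median of DMSO wells and 100% = zero luminescence signal; higher percent means less beta-gal luminescence so fewer parasites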
#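 Incubation – ≥90 h infection period, 3 h prior cell attachment · System – NIH/3T3 fibroblasts plus reporter T. cruzi · Doses – compound pinned at 50 nL/well, DMSO · Read-out basis – percent inhibition of parasite-derived β-gal signal · Signal – luminescent β-galactosidase signal after 60 min lysis · Also added – 5000 T. cruzi trypomastigotes/well · Medium – Low-serum DMEM with 2% FBS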
# MEKK2mut PB1 HTS – signal of MEK5 binding to mutant human MEKK2 PB1 domain; bead flow cytometry, Alexa488-MEK5 binding to MEKK2 mutant; percent response, % at 10 µM; actives 0.35% (n = 290,000); AID 1530; in the data active = percent response above about 24%, passing the limit was not always enough
# MEKK2 WT-MEK5 – raises or lowers MEK5 binding to wildtype human MEKK2 PB1 domain | Q9Y2U5 | bead flow cytometry, Alexa488-MEK5 binding to MEKK2 WT; actives lie on both sides | actives 1.1% (n = 290,000) | AID 1531 | binding response (% of control), % at 10 µM; in the data active = binding response below about 67% or above about 130%
# MEKK2wt confirm – raises or lowers MEK5 binding to wildtype human MEKK2, retest. AID 1892. shares compounds with MEKK3 PB1 HTS. binding response (% of control), % at 10 µM. actives 2.4% (n = 5,900). bead flow cytometry, Alexa488-MEK5 binding to MEKK2 WT; actives lie on both sides; in the data active = binding response below about 16% or above about 210%; inactive = in between
# MEKK2mut-MEK5 – signal of MEK5 binding to mutant human MEKK2, retest | shares compounds with MEKK3 PB1 HTS | bead flow cytometry, Alexa488-MEK5 binding to MEKK2 mutant | percent response, % at 10 µM | actives 2% (n = 5,900) | AID 1893; in the data active = percent response mostly above about 71%, no sharp cut-off; inactive = mostly below about 38%;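 also: higher means compound restores mutant binding toward wildtype level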
# MEKK3 confirm – confirmation of inhibitors of MEK5 binding to human MEKK3; binding response (% of control), % at 10 µM; AID 1894; shares compounds with MEKK3 PB1 HTS; bead flow cytometry, Alexa488-MEK5 binding to MEKK3; hits give low values; actives 1.8% (n = 5,900);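 active = binding response below 72% of control, or above a set upper limit, though filed actives all read lower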;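 also: 100% = DMSO only wells and 0% = binding blocked by excess unlabeled MEK5; lower values mean stronger disruption of MEK5 binding to MEKK3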
# * hit, by the source's call; x = not tested or not shown; [ ] = dose if it differs, or a comment.
SMILES,HCV NS3 hel inh,DNA FID counter,MEKK3 PB1 HTS,T cruzi inh,MEKK2mut PB1 HTS,MEKK2 WT-MEK5,MEKK2wt confirm,MEKK2mut-MEK5,MEKK3 confirm
CCc1ccccc1NNC(=O)c1cc(C)on1,-8.1,-1.6,86.0,-4.1,-14.0,89.0,x,x,x
N=c1c2c(ncn1CCN1CCOCC1)Oc1ccc3ccccc3c1C2c1ccccc1 (stereo not drawn),-23.3,-1.7,106.0,20.2,15.0,141.0*,124.0,4.0,101.0
CCOc1ccc(C(=O)Nc2ccccc2C#N)cc1[N+](=O)[O-],8.8,2.7,98.0,-15.0,-2.0,92.0,x,x,x
C=CCn1c(O)c(N=NC(=O)OC(C)(C)C)c2ccccc21,17.6,-5.6,100.0,13.1,15.0,108.0,x,x,x
COc1cccc(NC(=O)C2CCN(S(=O)(=O)c3ccc4c(c3)C(C)(C)C(=O)N4C)CC2)c1,23.7,-37.9,100.0,19.3,-2.0,98.0,x,x,x
Cc1cccc(C2c3[nH]c4ccccc4c3CCN2C(=O)c2cn(C)c3ccccc3c2=O)n1 (stereo not drawn),1.4,-28.5,87.0,14.5,-14.0,46.0*[inhibitor],97.0,-2.0,102.0
Cc1ccc(C(=O)Nc2ccncc2)cc1[N+](=O)[O-],-3.4,0.1,102.0,43.5,-4.0,102.0,x,x,x
O=C(CC1CC2CCC1C2)NC1CCCCCCC1 (stereo not drawn),3.5,-23.1,102.0,-16.8,0.0,101.0,x,x,x
CCOC(=O)NN1C(=O)c2ccccc2NC1c1ccc(N(C)C)cc1 (stereo not drawn),2.9,-3.8,144.0*,-18.2,1.0,109.0,103.0,10.0,107.0
O=C(Nc1ccc(CN2CCCCC2)cc1)Nc1ccc(Br)cc1Cl,-16.4,4.0,113.0,17.4,11.0,165.0*,144.0,20.0,104.0
Cc1cc(Cl)ccc1OCC(=O)NC(=S)Nc1ccccc1N1CCOCC1,0.7,-1.0,148.0*,-0.8,-1.0,102.0,97.0,-2.0,103.0
CCOc1ccc(/C=C/c2nc(C#N)c(NCCCN(C)C)o2)cc1,-40.0,21.9,113.0,5.9,26.0*,140.0*,103.0,9.0,101.0
COc1ccc(/C=C2/Sc3ccc(C(=O)N4CCc5ccccc5C4)cc3NC2=O)cc1,1.5,-4.9,104.0,0.2,0.0,100.0,x,x,x
Cc1ccc([N+](=O)[O-])cc1S(=O)(=O)n1ccnc1C,-0.9,-2.7,102.0,-10.0,-1.0,101.0,x,x,x
COc1c(/C=N/NC(=O)c2ccccc2O)c(CCN(C)C(C)=O)cc2c1OCO2,16.7,-24.8,134.0*,-13.5,-1.0,100.0,105.0,7.0,98.0
COC(=O)c1ccc(NC(c2ccc(Cl)cc2)P(=O)(OC)OC)cc1 (stereo not drawn),-7.7,-15.3,103.0,-11.5,11.0,107.0,x,x,x
O=C(CC(=O)Nc1ccccc1[N+](=O)[O-])Nc1ccccc1[N+](=O)[O-],-8.3,14.8,106.0,1.6,2.0,105.0,x,x,x
COc1cc(OC)c(OC)cc1CCC(C)NCCC(c1ccccc1)c1ccccc1 (stereo not drawn),-62.6,28.5,111.0,27.2,18.0,166.0*,120.0,6.0,99.0
CC(C)(C)c1cc(CCC(=O)NCc2ccccn2)cc(C(C)(C)C)c1O,1.7,-47.3,97.0,14.8,-5.0,97.0,x,x,x
CC(C)CNCC(=O)N1c2ccccc2Sc2ccccc21,4.0,6.9,2.0*[inhibitor],17.7,-42.0,1.0*[inhibitor],71.0,-9.0,91.0
O=C1S/C(=C\c2ccc(O)c([N+](=O)[O-])c2)C(=O)N1Cc1cccc([N+](=O)[O-])c1,23.7,2.6,91.0,9.8,-8.0,84.0,x,x,x
C/C(=N\NC(=O)c1ccncc1)c1cc2ccccc2oc1=O,4.9,-2.9,110.0,-16.4,-1.0,105.0,x,x,x
Cc1cccc(C(=O)Nc2sc3c(c2C(=O)O)CCC3)c1,29.4,-14.9,75.0*[inhibitor],-10.1,-14.0,84.0,96.0,-8.0,98.0
CCOC(=O)C1CCN(C(=O)Cc2ccc(OC)c(OC)c2)CC1,8.9,-15.7,81.0*[inhibitor],-9.3,-11.0,91.0,103.0,0.0,104.0
Cc1c2ccccc2nc2c(F)c(N(C)C)c(F)c(F)c12,23.2,-15.4,145.0*,-10.9,0.0,100.0,97.0,-2.0,101.0
SMILES,HCV NS3 hel inh,DNA FID counter,MEKK3 PB1 HTS,T cruzi inh,MEKK2mut PB1 HTS,MEKK2 WT-MEK5,MEKK2wt confirm,MEKK2mut-MEK5,MEKK3 confirm
CCCn1c(-c2cccc([N+](=O)[O-])c2)nc2c1c(=O)[nH]c(=O)n2Cc1ccccc1,-4.7,-16.8,70.0*[inhibitor],18.6,-2.0,97.0,105.0,12.0,109.0
CCNC(=O)CSc1nnc(-c2ccccc2Br)n1-c1cccc(C(F)(F)F)c1,0.6,-26.0,128.0*,-4.4,1.0,109.0,100.0,0.0,99.0
Cc1cccc(C(=O)OC2CCOC2=O)c1C (stereo not drawn),8.0,-7.1,96.0,-11.0,-2.0,97.0,x,x,x
O=C(CN1CCOCC1)Nc1ncc(Cc2cccc(Cl)c2)s1,0.6,-18.4,152.0*,6.1,0.0,109.0,105.0,3.0,106.0
Cc1cc(C)c(C(=O)NCCCN2CCOCC2)c(C)c1,23.6,-2.5,100.0,-2.9,-4.0,98.0,x,x,x
O=C(c1nnsc1S(=O)(=O)c1ccc(Cl)cc1)N1CCOCC1,-9.9,6.0,103.0,17.8,-1.0,93.0,x,x,x
Cc1nc2c(-c3ccc(F)cc3)c(C)nn2c(C)c1CCC(=O)Nc1ccccc1F,-0.1,-2.6,45.0*[inhibitor],34.4,-13.0,48.0,94.0,-7.0,99.0
Cc1ccc(S(=O)(=O)n2c3ccc(Cl)cc3c3nc(C)sc32)cc1,-7.0,-2.8,150.0*,30.8,-1.0,106.0,102.0,5.0,104.0
O=C(NCCCN1CCCC1)c1ccc(Cn2c(=S)[nH]c3ccc(Br)cc3c2=O)cc1,-81.0,14.6,105.0,34.1,25.0,144.0*,119.0,7.0,97.0
Cc1cc(N/N=C/c2ccccc2F)nc(NCc2ccccc2)n1,-71.3,-3.5,95.0,20.6,11.0,114.0,x,x,x
CN1C(=O)N(C)C2(c3ccccc3)N(C)C(=O)NC12c1ccccc1 (stereo not drawn),-2.7,-5.9,35.0*[inhibitor],-5.1,-17.0,50.0,101.0,6.0,101.0
COc1ccc(OC)c(C(=O)NC(CC(N)=O)c2ccc(N3CCN(c4ccccn4)CC3)c([N+](=O)[O-])c2)c1 (stereo not drawn),4.8,-26.4,103.0,2.2,-8.0,104.0,x,x,x

# Source: PubChem BioAssay
